What all share (assay type): functional, cell-based
For assay [1], the target named is Calcitonin gene-related peptide type 1 receptor (Homo sapiens) (UniProt Q16602). The assay can be described thus: (§1) Antagonist activity against human CGRP1 expressed in HEK293 cells assessed as inhibition of human alpha-CGRP-promoted cAMP production. Details: concentration or dose not given beside the values. The following applies: concentration not given here. In outline: (§2)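 HEK293 cells stably expressing CRLR, seeded at 5000 cells/well. Cells preincubated with peptide analogues for 15 min at 37 °C, then stimulated with 0.5 nM α-CGRP for 15 min at 37 °C. cAMP measured with a fluorescence-based kit. Peptides tested up to 100 µM. At least three independent experiments in triplicate, analysed by nonlinear curve fitting; mean ± SEM.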
Chain of Calcitonin gene-related peptide type 1 receptor (Homo sapiens) (Q16602 whole entry): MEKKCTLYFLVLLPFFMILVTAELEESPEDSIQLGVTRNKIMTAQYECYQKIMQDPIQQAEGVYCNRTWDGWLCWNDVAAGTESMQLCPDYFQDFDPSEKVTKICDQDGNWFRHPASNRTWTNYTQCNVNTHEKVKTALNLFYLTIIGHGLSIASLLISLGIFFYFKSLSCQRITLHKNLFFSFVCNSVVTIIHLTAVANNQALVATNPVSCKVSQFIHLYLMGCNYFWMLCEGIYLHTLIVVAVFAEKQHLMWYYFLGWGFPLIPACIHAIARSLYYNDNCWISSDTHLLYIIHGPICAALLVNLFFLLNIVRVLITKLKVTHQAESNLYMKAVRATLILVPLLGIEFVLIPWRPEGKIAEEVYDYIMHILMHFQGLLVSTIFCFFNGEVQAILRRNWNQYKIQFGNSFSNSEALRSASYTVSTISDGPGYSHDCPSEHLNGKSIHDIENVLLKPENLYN

For assay [2], the target named is Calcitonin gene-related peptide type 1 receptor (Homo sapiens, UniProt O60894+Q16602). The assay is described as §1. In a few lines: as §2
Chain of Calcitonin gene-related peptide type 1 receptor (Q16602 whole entry, one chain of several): as the sequence (Q16602 whole entry) above
The target in assay [3] is Calcitonin gene-related peptide type 1 receptor (Homo sapiens) (UniProt Q16602). The assay can be described thus: Partial agonist activity at human CGRP1 expressed in HEK293 cells assessed by measuring cAMP production upto 1 uM. In a few lines: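 HEK293 cells stably expressing CRLR were exposed to CGRP27-37 analogues up to 1 µM without α-CGRP. cAMP production was measured with a fluorescence-based kit as the read-out.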

The structures appear in SMILES notation. Calls of active or inactive are those of the source. The calls are words filed in the database; no cut-off is given here.

Regarding `CC(C)[C@H](NC(=O)[C@H](CC(=O)O)NC(=O)[C@@H](NC(=O)[C@@H]1CCCN1C(=O)[C@@H](NC(=O)[C@@H](N)Cc1ccccc1)C(C)C)[C@@H](C)O)C(=O)N[C@H]1CC[C@H]2CC[C@@H](C(=O)N[C@@H](Cc3ccccc3)C(=O)N[C@@H](C)C(=O)N[C@@H](Cc3ccccc3)C(N)=O)N2C1=O`, the inhibition in assay [1] worked out at 70%. Besides, in assay [2], the half-maximal inhibitory concentration (IC50) was 107 nM. For the same molecule, in assay [3], the outcome was inactive.

For the molecule `CC(C)[C@H](NC(=O)[C@H](CC(=O)O)NC(=O)[C@@H](NC(=O)[C@@H]1CCCN1C(=O)[C@@H](NC(=O)N(N)Cc1ccccc1)C(C)C)[C@@H](C)O)C(=O)NCC(=O)N1CCC[C@H]1C(=O)N[C@@H](Cc1ccccc1)C(=O)N[C@@H](C)C(=O)N[C@@H](Cc1ccccc1)C(N)=O`, the inhibition in assay [1] was 69%. In addition, the IC50 in assay [2] is 589 nM. For the same molecule, in assay [3], the outcome was inactive.

The values above are taken from ChEMBL document CHEMBL1142953, “Calcitonin gene-related peptide analogues with aza and indolizidinone amino acid residues reveal conformational requirements for antagonist activity at the human calcitonin gene-related peptide 1 receptor” (J Med Chem, 2007).
